Experimental data from ChEMBL document CHEMBL4257551, “Glycyrrhizic acid from licorice down-regulates inflammatory responses via blocking MAPK and PI3K/Akt-dependent NF-κB signalling pathways in TPA-induced skin inflammation” (2018).
Calls of active or inactive are those of the source. The calls are words filed in the database; no cut-off is given here.

What was measured:
Mus musculus [1] = test: Antiinflammatory activity against TPA-induced ear edema in BALB/c mouse assessed as decrease in ear punches at 50 mM administered topically for 15 mins prior to TPA challenge and measured after 6 hrs relative to control; type: functional; parameters: scale not given: the % may be the effect or the level left
How it was run: (§1)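 Female BALB/c mice, 4–5 weeks old, n = 3 per group. Both ears received 30 μL of test solution in DMSO:methylene chloride (20:80) at 50, 100, 150 or 200 mM. Topical TPA (30 μL, 25 μg mL⁻¹) followed 15 min later. Mice were killed at 6 h, and two 6 mm punches per animal were weighed. Controls had vehicle then acetone. Mean ± SD of six experiments in triplicate.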

Mus musculus [2] = test: Antiinflammatory activity against TPA-induced ear edema in BALB/c mouse assessed as decrease in ear punches at 100 mM administered topically for 15 mins prior to TPA challenge and measured after 6 hrs relative to control; type: functional; parameters: scale not given: the % may be the effect or the level left; how it was run: as §1
Mus musculus [3] = test: Antiinflammatory activity against TPA-induced ear edema in BALB/c mouse assessed as decrease in ear punches at 150 mM administered topically for 15 mins prior to TPA challenge and measured after 6 hrs relative to control; type: functional; parameters: scale not given: the % may be the effect or the level left; how it was run: as §1
Mus musculus [4] = test: Antiinflammatory activity against TPA-induced ear edema in BALB/c mouse assessed as decrease in ear punches at 200 mM administered topically for 15 mins prior to TPA challenge and measured after 6 hrs relative to control; type: functional; parameters: scale not given: the % may be the effect or the level left; how it was run: as §1
Mus musculus [5] = test: Antiinflammatory activity against TPA-induced ear edema in BALB/c mouse assessed as decrease in ear punches administered topically for 15 mins prior to TPA challenge and measured after 6 hrs; type: functional, organism-based; how it was run: as §1
Mus musculus [6] = test: Antiinflammatory activity against TPA-induced ear edema in BALB/c mouse assessed as weight of ear punches at 200 mM administered topically for 15 mins prior to TPA challenge and measured after 3 hrs (reference value: 8.3 +/- 0.1 mg); type: functional
Mus musculus [7] = test: Antiinflammatory activity against TPA-induced ear edema in BALB/c mouse assessed as weight of ear punches at 200 mM administered topically for 15 mins prior to TPA challenge and measured after 12 hrs (reference value: 12.4 +/- 0.1 mg); type: functional
Mus musculus [8] = test: Antiinflammatory activity against TPA-induced ear edema in BALB/c mouse assessed as weight of ear punches at 200 mM administered topically for 15 mins prior to TPA challenge and measured after 24 hrs (reference value: 12.1 +/- 0.2 mg); type: functional
Mus musculus [9] = test: Antiinflammatory activity against TPA-induced ear edema in BALB/c mouse assessed as weight of ear punches at 200 mM administered topically for 15 mins prior to TPA challenge and measured after 48 hrs (reference value: 11.4 +/- 0.3 mg); type: functional
Mus musculus [10] = test: Antiinflammatory activity against TPA-induced ear edema in BALB/c mouse assessed as weight of ear punches at 200 mM, po administered 15 mins prior to TPA challenge and measured after 3 hrs (reference value: 8.3 +/- 0.1 mg); type: functional
Mus musculus [11] = test: Antiinflammatory activity against TPA-induced ear edema in BALB/c mouse assessed as weight of ear punches at 200 mM, po administered 15 mins prior to TPA challenge and measured after 6 hrs (reference value: 12.5 +/- 0.3 mg); type: functional
Mus musculus [12] = test: Antiinflammatory activity against TPA-induced ear edema in BALB/c mouse assessed as weight of ear punches at 200 mM, po administered 15 mins prior to TPA challenge and measured after 12 hrs (reference value: 12.4 +/- 0.1 mg); type: functional
Mus musculus [13] = test: Antiinflammatory activity against TPA-induced ear edema in BALB/c mouse assessed as weight of ear punches at 200 mM, ip administered 15 mins prior to TPA challenge and measured after 3 hrs (reference value: 8.3 +/- 0.1 mg); type: functional
Mus musculus [14] = test: Antiinflammatory activity against TPA-induced ear edema in BALB/c mouse assessed as weight of ear punches at 200 mM, ip administered 15 mins prior to TPA challenge and measured after 6 hrs (reference value: 12.5 +/- 0.3 mg); type: functional
Mus musculus [15] = test: Antiinflammatory activity against TPA-induced ear edema in BALB/c mouse assessed as weight of ear punches at 200 mM, ip administered 15 mins prior to TPA challenge and measured after 12 hrs (reference value: 12.4 +/- 0.1 mg); type: functional
Mus musculus [16] = test: Antiinflammatory activity against TPA-induced ear edema in BALB/c mouse assessed as weight of ear punches at 200 mM, ip administered 15 mins prior to TPA challenge and measured after 24 hrs (reference value: 12.1 +/- 0.2 mg); type: functional
Mus musculus [17] = test: Antiinflammatory activity against TPA-induced ear edema in BALB/c mouse assessed as weight of ear punches at 200 mM, ip administered 15 mins prior to TPA challenge and measured after 48 hrs (reference value: 11.4 +/- 0.3 mg); type: functional
Mus musculus [18] = test: Antiinflammatory activity against TPA-induced ear edema in BALB/c mouse assessed as decrease in weight of ear punches at 5 mg administered topically for 15 mins prior to TPA challenge and measured after 3 hrs relative to control; type: functional; parameters: scale not given: the % may be the effect or the level left
Mus musculus [19] = test: Antiinflammatory activity against TPA-induced ear edema in BALB/c mouse assessed as decrease in weight of ear punches at 5 mg administered topically for 15 mins prior to TPA challenge and measured after 6 hrs relative to control; type: functional; parameters: scale not given: the % may be the effect or the level left
Mus musculus [20] = test: Antiinflammatory activity against TPA-induced ear edema in BALB/c mouse assessed as decrease in weight of ear punches at 5 mg administered topically for 15 mins prior to TPA challenge and measured after 12 hrs relative to control; type: functional; parameters: scale not given: the % may be the effect or the level left
Mus musculus [21] = test: Antiinflammatory activity against TPA-induced ear edema in BALB/c mouse assessed as decrease in weight of ear punches at 5 mg administered topically for 15 mins prior to TPA challenge and measured after 24 hrs relative to control; type: functional; parameters: scale not given: the % may be the effect or the level left
Mus musculus [22] = test: Antiinflammatory activity against TPA-induced ear edema in BALB/c mouse assessed as decrease in weight of ear punches at 5 mg administered topically for 15 mins prior to TPA challenge and measured after 48 hrs relative to control; type: functional; parameters: scale not given: the % may be the effect or the level left
Mus musculus [23] = test: Antiinflammatory activity against TPA-induced ear edema in BALB/c mouse assessed as decrease in weight of ear punches at 200 mM, po administered 15 mins prior to TPA challenge and measured after 24 hrs relative to control; type: functional; parameters: scale not given: the % may be the effect or the level left
Mus musculus [24] = test: Antiinflammatory activity against TPA-induced ear edema in BALB/c mouse assessed as decrease in weight of ear punches at 200 mM, po administered 15 mins prior to TPA challenge and measured after 48 hrs relative to control; type: functional; parameters: scale not given: the % may be the effect or the level left
Mus musculus [25] = test: Antiinflammatory activity against TPA-induced ear edema in BALB/c mouse assessed as decrease in leucocyte infiltration in edema administered topically for 15 mins prior to TPA challenge and measured after 6 hrs by hematoxylin/eosin staining-based microscopic method; type: functional, organism-based
How it was run: (§2)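 Female BALB/c mice were pretreated topically at 50–200 mM, then given TPA. Ears were taken at 6 h, fixed in 4% PFA, decalcified in EDTA, paraffin-embedded and sectioned at 4 μm for H&E. Epidermal hyperplasia and dermal leukocyte infiltration were scored in at least five regions at 200×. ANOVA with Dunnett's test.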

Mus musculus [26] = test: Antiinflammatory activity against TPA-induced ear edema in BALB/c mouse assessed as decrease in epidermal hyperplasia in edema administered topically for 15 mins prior to TPA challenge and measured after 6 hrs by hematoxylin/eosin staining-based microscopic method; type: functional, organism-based; how it was run: as §2
Mus musculus [27] = test: Antiinflammatory activity against TPA-induced ear edema in BALB/c mouse assessed as decrease in 18F-FDG uptake in ears administered topically for 15 mins prior to TPA challenge and measured after 24 hrs by microPET-CT imaging method; type: functional, organism-based
How it was run: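 CT-guided regions of interest were drawn over the ears, and uptake was expressed as SUVmax and SUVmean. Dosing was 200 mM in DMSO:methylene chloride (20:80) on the ears before topical TPA.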

Mus musculus [28] = test: Antiinflammatory activity against TPA-induced ear edema in BALB/c mouse assessed as decrease in iNOS expression in edema administered topically for 15 mins prior to TPA challenge by immunohistochemical method; type: functional, organism-based
Mus musculus [29] = test: Antiinflammatory activity against TPA-induced ear edema in BALB/c mouse assessed as decrease in COX2 expression in edema administered topically for 15 mins prior to TPA challenge by immunohistochemical method; type: functional, organism-based
Mus musculus [30] = test: Antiinflammatory activity against TPA-induced ear edema in BALB/c mouse assessed as decrease in IkappaBalpha degradation in edema administered topically for 15 mins prior to TPA challenge by immunohistochemical method; type: functional, organism-based
Mus musculus [31] = test: Antiinflammatory activity against TPA-induced ear edema in BALB/c mouse assessed as decrease in IkappaBalpha phosphorylation in edema administered topically for 15 mins prior to TPA challenge by immunohistochemical method; type: functional, organism-based
Mus musculus [32] = test: Antiinflammatory activity against TPA-induced ear edema in BALB/c mouse assessed as decrease in p65 phosphorylation in edema administered topically for 15 mins prior to TPA challenge by immunohistochemical method; type: functional, organism-based
Mus musculus [33] = test: Antiinflammatory activity against TPA-induced ear edema in BALB/c mouse assessed as decrease in p38 phosphorylation in edema administered topically for 15 mins prior to TPA challenge by immunohistochemical method; type: functional, organism-based
Mus musculus [34] = test: Antiinflammatory activity against TPA-induced ear edema in BALB/c mouse assessed as decrease in ERK1/2 phosphorylation in edema administered topically for 15 mins prior to TPA challenge by immunohistochemical method; type: functional, organism-based
Mus musculus [35] = test: Antiinflammatory activity against TPA-induced ear edema in BALB/c mouse assessed as decrease in Akt expression in edema at 50 to 200 mM administered topically for 15 mins prior to TPA challenge by immunohistochemical method; type: functional, organism-based
Mus musculus [36] = test: Antiinflammatory activity against TPA-induced ear edema in BALB/c mouse assessed as decrease in PI3K p85 expression in edema at 50 to 200 mM administered topically for 15 mins prior to TPA challenge by immunohistochemical method; type: functional, organism-based
Mus musculus [37] = test: Antiinflammatory activity against TPA-induced ear edema in BALB/c mouse assessed as decrease in Akt phosphorylation in edema administered topically for 15 mins prior to TPA challenge by immunohistochemical method; type: functional, organism-based
Mus musculus [38] = test: Antiinflammatory activity against TPA-induced ear edema in BALB/c mouse assessed as decrease in PI3K p85 phosphorylation in edema administered topically for 15 mins prior to TPA challenge by immunohistochemical method; type: functional, organism-based

`CC1(C)[C@@H](O[C@H]2O[C@H](C(=O)O)[C@@H](O)[C@H](O)[C@H]2O[C@@H]2O[C@H](C(=O)O)[C@@H](O)[C@H](O)[C@H]2O)CC[C@]2(C)[C@H]3C(=O)C=C4[C@@H]5C[C@@](C)(C(=O)O)CC[C@]5(C)CC[C@@]4(C)[C@]3(C)CC[C@@H]12` [GLYCYRRHIZIN] showed an Activity (Mus musculus [1]) of 31.5%, an Activity (Mus musculus [2]) of 60.3% and an Activity (Mus musculus [3]) of 63%. The Activity (Mus musculus [4]) was 87.7%, the Activity (Mus musculus [5]) was “Dose-dependent effect” and the Activity (Mus musculus [6]) was 5.6 mg. It also gave an Activity (Mus musculus [7]) of 6.1 mg, an Activity (Mus musculus [8]) of 5.9 mg and an Activity (Mus musculus [9]) of 5.9 mg. The Activity (Mus musculus [10]) was 8 mg, the Activity (Mus musculus [11]) was 12.3 mg and the Activity (Mus musculus [12]) was 12.1 mg. For the same molecule, the Activity (Mus musculus [13]) was 7.8 mg, the Activity (Mus musculus [14]) was 14.6 mg and the Activity (Mus musculus [15]) was 14.1 mg. For the same molecule, the Activity (Mus musculus [16]) was 13.5 mg, the Activity (Mus musculus [17]) was 13.1 mg and the Activity (Mus musculus [18]) was 87.1%. For the same molecule, the Activity (Mus musculus [19]) was 87.7%, the Activity (Mus musculus [20]) was 87.5% and the Activity (Mus musculus [21]) was 89.9%. The Activity (Mus musculus [22]) was 88.7%, the Activity (Mus musculus [23]) was 66.7% and the Activity (Mus musculus [24]) was 64.5%. For the same molecule, the Activity (Mus musculus [25]) was “Dose-dependent effect”, the Activity (Mus musculus [26]) was “Dose-dependent effect” and the Activity (Mus musculus [27]) was “Active”. For the same molecule, the Activity (Mus musculus [28]) was “Dose-dependent effect”, the Activity (Mus musculus [29]) was “Dose-dependent effect” and the Activity (Mus musculus [30]) was “Dose-dependent effect”. The Activity (Mus musculus [31]) was “Dose-dependent effect”, the Activity (Mus musculus [32]) was “Dose-dependent effect” and the Activity (Mus musculus [33]) was “Dose-dependent effect”. For the same molecule, the Activity (Mus musculus [34]) was “Dose-dependent effect”, the Activity (Mus musculus [35]) was “Active” and the Activity (Mus musculus [36]) was “Active”. The Activity (Mus musculus [37]) was “Dose-dependent effect” and the Activity (Mus musculus [38]) was “Dose-dependent effect”.
